Test system: dogs with compensated CHF caused by MMVD
Assay: Urine output
Type: in vivo, dog
Procedure, shortened: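 Crossover design in 7 male dogs with ACVIM stage C CHF from MMVD, treated in fixed order with a 2-week washout. Baseline UOP was measured at the end of a 1-h control period. […] UOP was log-transformed and analysed by linear mixed modelling (REML, least square differences).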

## NS(=O)(=O)c1cc(C(=O)O)c(NCc2ccco2)cc1Cl [FRUS, furosemide]
1 hour after treatment, median of 7 dogs
  increase in median UOP compared to baseline at maximal effect: 1246%
BNP 5 μg/kg SC, FRUS 2 mg/kg SC, or both, 1, 2, 3 hours, 7 dogs
  change in urine output (UOP) from baseline: increased significantly
Furosemide 2 mg/kg SC with or without BNP 5 μg/kg SC
  time after treatment of maximal effect on UOP: 1 h
